The values below come from ChEMBL document CHEMBL1140174, “A copper(I)-catalyzed 1,2,3-triazole azide-alkyne click compound is a potent inhibitor of a multidrug-resistant HIV-1 protease variant” (J Med Chem, 2008).

pEC50, pIC50, pKi: −log10 of the molar value. Active and inactive are the calls of the source. The rule behind the calls is not given here.

Test [1] relates to Human immunodeficiency virus 1. Briefly: Antiviral activity against wild type HIV1 in human SupT1 cells assessed as inhibition of viral replication measured at 6 days postinfection by p24 ELISA assay. In kind it is functional, organism-based. Particulars: Human immunodeficiency virus 1, SUP-T1, 144 h. The method in brief:
(§1)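 SupT1 cells (RPMI 1640, 10% FCS, 2mM L-glutamine, penicillin/streptomycin) infected with 10–100ng/mL p24 of virus at 37°C, washed, then cultured ± inhibitor at 1–4000 nM. Supernatant sampled every second day with media and inhibitor replenished. p24 measured by ELISA at 6 days post-infection, expressed as percentage of untreated cells; EC50 by nonlinear regression.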

The nature of test [2]: Inhibition of multidrug-resistant HIV1 protease with V82A, M46I, F53L, V77I, L24I, L63P mutation. The arrangement: species or system Human immunodeficiency virus 1. The method in brief: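 Fluorogenic cleavage assay with purified protease in 25mM MES pH 5.6, 200mM NaCl, 5% glycerol, 1mM DTT. Final concentrations 25nM enzyme, 30μM anthranilyl substrate H-2992, inhibitor 0.001–600μM. Reaction started by adding substrate in a prewarmed plate, read by fluorescence. IC50 by nonlinear regression of initial velocities; Ki from Cheng-Prusoff.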

Test [3] has as its system Human immunodeficiency virus 1. Briefly: Antiviral activity against wild type HIV1 in human SubT1 cells assessed as inhibition of viral replication at 250 nM measured at 6 days postinfection by p24 ELISA assay. In kind it is functional, organism-based. The method, boiled down:
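SupT1 cells (RPMI 1640, 10% fetal calf serum) were infected with wild-type HIV-1 (10–100ng/mL p24) at 37°C, washed, then cultured with inhibitor at 1–4000 nM. Every second day supernatant was sampled and medium plus inhibitor replaced. p24 was measured by ELISA 6 days post-infection and expressed as a percentage of untreated cells (relative p24).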
On the technique in general: In an ELISA, binding on a coated surface is turned into a signal by an enzyme label.

For test [4], the system named is Human immunodeficiency virus 1. Briefly: Antiviral activity against multidrug-resistant HIV1 with protease V82A, M46I, […], V77I, L24I, L63P mutation in human SubT1 cells assessed as inhibition of viral replication at 250 nM measured at 6 days postinfection by p24 ELISA assay relative to control. In kind it is functional. The method in brief: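 SupT1 cells (RPMI 1640, 10% fetal calf serum, 2mM L-glutamine, penicillin/streptomycin) infected with 10–100ng/mL p24 of SupT1-grown virus at 37°C, washed, then resuspended in medium with or without inhibitor (1–4000 nM range). Supernatant sampled every second day with medium and inhibitor replenished. p24 quantified by ELISA 6 days post infection, expressed as percentage of untreated cells.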

The target in test [5] is Protease (Human immunodeficiency virus 1, UniProt Q9YQ12). Put plainly: Inhibition of wild type HIV1 protease. The method, boiled down: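 Purified HIV-1 protease (expression and purification described in earlier work) is preincubated with inhibitor in 25mM MES pH 5.6, 200mM NaCl, 5% glycerol, 1mM DTT in a prewarmed plate. Final concentrations: 25nM protease, 30µM fluorogenic anthranilyl substrate H-2992, 0.001–600µM inhibitor. Cleavage is read as fluorescence intensity. IC50 comes from nonlinear regression of initial velocities against inhibitor concentration, and Ki is calculated with the Cheng-Prusoff equation.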

Test [6] has as its system Human immunodeficiency virus 1. Put plainly: Antiviral activity against multidrug-resistant HIV1 with protease V82A, M46I, F53L, V77I, L24I, L63P mutation in human SupT1 cells assessed as viral LTR-driven luciferase activity using TZM-bl cells. Format: functional, organism-based. Conditions: Human immunodeficiency virus 1, SUP-T1. The method in brief: (§2)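 SupT1 cells infected at MOI 0.001–0.005 and cultured with inhibitor at 1–4000 nM. On day 5–6, cell-free supernatant transferred to 10^4 TZM-bl cells carrying an HIV-1 LTR-driven luciferase reporter. Luciferase read by luminescence after 48 h. EC50 from nonlinear regression.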

The subject of test [7] is Human immunodeficiency virus 1. Put plainly: Antiviral activity against multidrug-resistant HIV1 with protease V82A, M46I, F53L, V77I, L24I, L63P mutation in human SupT1 cells assessed as inhibition of viral replication measured at 6 days postinfection by p24 ELISA assay. Conditions: Human immunodeficiency virus 1, SUP-T1, 144 h. Format: functional, organism-based. The method in brief: as §1

In test [8] the test system is Human immunodeficiency virus 1. Put plainly: Antiviral activity against wild type HIV1 in human SupT1 cells assessed as viral LTR-driven luciferase activity using TZM-bl cells. Format: functional, organism-based. Particulars: Human immunodeficiency virus 1, SUP-T1. The method in brief:
as §2

Protease, sequence (Q9YQ12 whole entry): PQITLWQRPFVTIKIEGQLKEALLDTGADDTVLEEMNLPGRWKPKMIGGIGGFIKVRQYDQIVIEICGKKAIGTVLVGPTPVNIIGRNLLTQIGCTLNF

In the case of `COc1ccc(S(=O)(=O)N(CC(C)C)C[C@@H](O)[C@H](Cc2ccccc2)n2cc(COC(=O)N[C@H]3c4ccccc4C[C@H]3O)nn2)cc1`, the pEC50 (commonly the EC50 on a negative log10 scale, so that one unit is a factor of ten) in test [1] was 7.52; in test [6], 6.59; in test [7], 7.26; in test [8], 7.07. In addition, the results for the pIC50 in test [2] and in test [5] were 7.80 and 8.22, respectively. In addition, the values for the pKi in test [2] and in test [5] were 8.15 and 8.57, respectively. Besides, the outcome in test [3] was Active. In addition, the “fold change (FC)” value in test [4] is recorded as 20.
On to `CC(C)[C@H](NC(=O)[C@H](C)NC(=O)OCc1ccccc1)C(=O)N[C@@H](Cc1ccccc1)[C@@H](O)[C@H](O)[C@H](Cc1ccccc1)NC(=O)[C@@H](NC(=O)[C@H](C)NC(=O)OCc1ccccc1)C(C)C`, for which the pEC50 in test [1] was 7.34; in test [8], 7.04.
